# Assay results collected from several papers.
# Compare with care: the assays were run in different laboratories. pIC50: −log10 of the molar value.
# Read-out: cell growth or viability
SMILES,cell line,method,time,quantity,result
COc1ccc2c(c1)C(=O)C(=O)N2CCn1ncc2c(=O)[nH]cnc21,BALB/3T3 clone A31,SRB,72 h,IC50,21.7 µg/mL
CCCCC(=O)Nc1ccc(-c2ccc3ncn(CCC)c(=O)c3c2)cn1,human PBMC,CCK-8,72 h,pIC50,< 5.00
Cc1ccc(S(=O)(=O)n2cc(/C=N/NC(=O)c3ccccc3Br)c3ccccc32)cc1,MCF-10A,MTT,48 h,pIC50,< 4.30
Cc1ncsc1-c1ccc([C@H](C)NC(=O)[C@@H]2C[C@@H](O)CN2C(=O)[C@@H](NC(=O)CN2CCN(c3cc(-c4ccccc4O)nnc3N)CC2)C(C)(C)C)cc1,VCaP,ATP luminescence,7 days,pIC50,8.04
CC(=O)c1ccc2cc(S(=O)(=O)Nc3cccnc3)ccc2c1,MDCK,neutral red,48 h,pIC50,4.68
COc1cc(C2C3=C(COC3=O)N(CCO)c3cc4c(cc32)CCC4)cc(OC)c1OC (stereo not shown),4T1,ATP luminescence,48 h,pIC50,6.07
COc1cccc2c1C(=O)c1c(O)c3c(c(O)c1C2=O)C[C@@](O)(C(=O)CO)C[C@@H]3O[C@H]1C[C@H](N)[C@H](O)[C@H](C)O1,MDCK,neutral red,48 h,pIC50,4.15
CC(C)[C@@H]1NC(=O)[C@H](Cc2c[nH]cn2)NC1=O,NCI-H446,SRB,,pIC50,< 4.82
Nc1ccn([C@@H]2O[C@H](CO)[C@@H](O)C2(F)F)c(=O)n1,4T1,MTT,48 h,IC50,3.37 µg/mL
N#Cc1ccc(-c2cc(COc3cc(C(F)(F)F)nc4ccccc34)on2)cc1,K562,MTS,72 h,pIC50,4.08
CC(C)(C)[C@H](NC(=O)/C=C/c1ccc(OP(=O)(O)O)cc1)C(=O)N1CCC[C@H]1C(=O)N(c1ccccc1)c1ccc(I)cc1,JHH7,CCK-8,,pIC50,5.51
Cc1ccc(S(=O)(=O)n2cc(/C=N/NC(=O)c3ccccc3)c3ccccc32)cc1,MCF-10A,MTT,48 h,pIC50,< 4.30
CN1CCC(NC2CCc3[nH]c4c(C(N)=O)ccc(-c5ccccc5Cl)c4c3C2)CC1 (stereo not shown),NCI-H446,,96 h,pIC50,8.10
CNC(=O)c1cc(Oc2ccc(NC(=O)Nc3ccc(Cl)c(C(F)(F)F)c3)cc2)ccn1,BALB/3T3 clone A31,SRB,72 h,IC50,0.42 µg/mL
N#Cc1ccc(-c2cc(CNc3cccc4cccnc34)on2)cc1,K562,MTS,72 h,pIC50,4.95
Cc1ccc(S(=O)(=O)n2cc(/C=N/NC(=O)c3ccc([N+](=O)[O-])cc3)c3ccccc32)cc1,MCF-10A,MTT,48 h,pIC50,< 4.30
O=c1cc(OCc2cc(-c3ccccc3)no2)c2ccccc2o1,K562,MTS,72 h,pIC50,< 4.00
COc1ccc2c(c1)/C(=N/NC(N)=S)C(=O)N2CCn1ncc2c(=O)[nH]cnc21,BALB/3T3 clone A31,SRB,72 h,IC50,77.5 µg/mL
Cc1ccc(S(=O)(=O)n2cc(/C=N/NC(=O)c3cc4ccccc4cc3O)c3ccccc32)cc1,MCF-10A,MTT,48 h,pIC50,< 4.30
Nc1ncnc2c1ncn2CCN1C(=O)C(=O)c2cc(Cl)ccc21,BALB/3T3 clone A31,SRB,72 h,IC50,24.4 µg/mL
Cc1ccc(S(=O)(=O)n2cc(/C=N/NC(=O)c3cccc(Cl)c3)c3ccccc32)cc1,MCF-10A,MTT,48 h,pIC50,< 4.30
CCOC(=O)c1c(C)nc2ccc(-c3cccc(F)c3)cc2c1O,MCF-10A,MTT,48 h,pIC50,≤ 4.00
Cc1ncsc1-c1ccc(CNC(=O)[C@@H]2C[C@@H](O)CN2C(=O)[C@@H](NC(=O)C2(F)CC2)C(C)(C)C)c(OCCOc2ccc(CN3CCN(c4cc(-c5ccccc5O)nnc4N)CC3)cc2)c1,VCaP,ATP luminescence,7 days,pIC50,7.61
O=C1C(=O)N(CCn2ncc3c(=O)[nH]cnc32)c2ccc(Cl)cc21,BALB/3T3 clone A31,SRB,72 h,IC50,11.4 µg/mL
CC(=O)c1ccc2cc(S(=O)(=O)Nc3ccccc3)ccc2c1,MDCK,neutral red,48 h,pIC50,4.04
CC(C)=CCc1ncc(/C=C2\NC(=O)[C@H](C(C)C)NC2=O)[nH]1,NCI-H446,SRB,,pIC50,< 4.82
Cc1ccc(S(=O)(=O)n2cc(/C=N/NC(=O)c3cccnc3)c3ccccc32)cc1,MCF-10A,MTT,48 h,pIC50,< 4.30
C=CC(C)(C)c1[nH]cnc1/C=C1/NC(=O)[C@H](C(C)C)NC1=O,NCI-H446,SRB,,pIC50,5.70
C/C(=C\C(=O)N[C@H](C(=O)N1CCC[C@H]1C(=O)N(c1ccccc1)c1ccc(I)cc1)C(C)(C)C)c1ccc(OP(=O)(O)O)cc1,JHH7,CCK-8,,pIC50,5.14
CC(=O)c1ccc2cc(S(=O)(=O)Nc3ccccn3)ccc2c1,MDCK,neutral red,48 h,pIC50,4.05
FC(F)(F)c1ccc(-c2cc(COc3cc(C(F)(F)F)nc4ccccc34)on2)cc1,K562,MTS,72 h,pIC50,< 4.00
